Measurements as given in ChEMBL document CHEMBL2321778, “GC-targeted C8-linked pyrrolobenzodiazepine-biaryl conjugates with femtomolar in vitro cytotoxicity and in vivo antitumor activity in mouse models” (J Med Chem, 2013).
Activity calls are given as the source filed them. The rule behind the calls is not given here.

Columns and labels:
[1] = Binding affinity to GC-rich FAM-GCGCAGATTTTCTGCGC-TAMRA DNA (unknown origin) assessed as change in melting temperature at 1 uM by FRET assay
Outline: (§1)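 Fam/Tamra-labelled hairpins, 400 nM in 50 mM potassium cacodylate pH 7.4, annealed at 85 °C for 5 min, cooled over 5 h, then mixed 1:1 with ligand diluted from DMSO stock; ligand 1 μM, 24 h incubation. Fluorescence (excitation 450−495, emission 515−545 nm) read every 0.5 °C from 30−100 °C; Tm from first-derivative maximum of smoothed curves, ΔTm versus blank.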

[2] = system: WI-38; test: Cytotoxicity against human WI38 cells after 96 hrs by MTT assay; assay type: cell-based; conditions: WI-38, 96 h
Outline: (§2)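 Adherent cells were grown at 37 °C in 5% CO2 in DMEM or MEM with 10% FBS, L-glutamine, nonessential amino acids and hydrocortisone, then seeded to 30–40% confluence. Compounds were dissolved in water at up to 100 μM, serially diluted tenfold and added for 96 h of continuous exposure. MTT absorbance was read at 570 nm, and IC50 was taken from dose–response analysis.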

[3] = system: A549; test: Cytotoxicity against human A549 cells after 96 hrs by MTT assay; assay type: functional, cell-based; conditions: A549, 96 h; outline: as §2
[4] = Selectivity ratio of deltaTm for GC-rich FAM-GCGCAGATTTTCTGCGC-TAMRA DNA (unknown origin) to deltaTm for AT-rich FAM-TATAAGATTTTCTTATA-TAMRA DNA (unknown origin); outline: as §1
[5] = Cytotoxicity against human primary CLL cells after 96 hrs by annexin V/propidium iodide staining-based FACS flow cytometric analysis; assay type: functional, cell-based
Outline: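 Freshly isolated peripheral blood CLL cells at 1 × 10^6/mL were cultured in RPMI with penicillin, streptomycin and 10% FCS at 37 °C in 5% CO2. Serial dilutions of compound from DMSO stocks were added, with drug-free control cultures. Apoptosis was measured by annexin V/propidium iodide flow cytometry, in duplicate. LD50 came from sigmoidal curves of log concentration against percentage apoptosis.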

[6] = system: MDA-MB-231; test: Cytotoxicity against human MDA-MB-231 cells after 96 hrs by MTT assay; assay type: functional, cell-based; conditions: MDA-MB-231, 96 h; outline: as §2
[7] = system: MCF7; test: Cytotoxicity against human MCF7 cells after 96 hrs by MTT assay; assay type: functional, cell-based; conditions: MCF7, 96 h; outline: as §2
[8] = system: A2780; test: Cytotoxicity against human A2780 cells after 96 hrs by MTT assay; assay type: functional, cell-based; conditions: A2780, 96 h; outline: as §2
[9] = system: A-431; test: Cytotoxicity against human A431 cells after 96 hrs by MTT assay; assay type: functional, cell-based; conditions: A-431, 96 h; outline: as §2
[10] = system: MIA PaCa-2; test: Cytotoxicity against human MIAPaCa2 cells after 96 hrs by MTT assay; assay type: functional, cell-based; conditions: MIA PaCa-2, 96 h; outline: as §2
[11] = Binding affinity to AT-rich FAM-TATAAGATTTTCTTATA-TAMRA DNA (unknown origin) assessed as change in melting temperature at 1 uM by FRET assay; outline: as §1
[12] = system: MIA PaCa-2; test: Antitumor activity against human MIAPaCa2 cells xenografted in MF1 nude mouse at 300 ug/kg/day, iv administered for 5 consecutive days followed by 2 drug-free days repeated for 3 weeks relative to control; assay type: functional, organism-based
Outline: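 MIA PaCa-2 cells (5 × 10^6) implanted subcutaneously in flank of female MF1 nude mice (2−3 months, 20−25 g); at ~0.06 cm3, groups of six. DMSO stock diluted in saline, given by tail-vein injection at 300 μg/kg/day, five days on, two off, for three weeks; vehicle controls. Tumors measured every 3−4 days by ellipsoid formula; mice weighed for toxicity.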

[13] = Toxicity in ip dosed Swiss Webster mouse; assay type: organism-based; conditions: in vivo
[14] = system: HeLa; test: Inhibition of NFkappaB activity in human HeLa cells at 10 nM after 4 hrs relative to control; assay type: cell-based
Outline: (§3)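 Nuclear extracts from 1 × 10^7 HeLa cells treated 4 h, plus untreated controls; 10 μg nuclear protein per sample run on a 48-transcription-factor activation profiling plate array per kit instructions.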

[15] = system: HeLa; test: Downregulation of SMAD in human HeLa cells at 10 nM after 4 hrs relative to control; assay type: functional; outline: as §3
[16] = system: MIA PaCa-2; test: Inhibition of NFkappaB in human MIAPaCa2 cells xenografted in mouse assessed as downregulation of BCL2 by immunohistochemical staining relative to control; assay type: cell-based
Outline: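 Sections of MIA PaCa-2 xenograft tumors from treated and untreated mice: peroxidase quenched with 0.3% H2O2/methanol 15 min, blocked in 3% goat serum/PBS 30 min, 2 μg/mL BCL2 antibody 1 h at room temperature, then HRP […] antibody 1 h; staining quantified against controls.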

[17] = system: CLL; test: Inhibition of NFkappaB-mediated p65 phosphorylation in human primary CLL cells at 0.1 nM after 24 hrs by Western blotting analysis; assay type: cell-based
Outline: (§4)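 Primary CLL cells exposed 24 h, washed in PBS and lysed in HEPES-based buffer with NaF, iodoacetamide, NP40, PMSF, orthovanadate, protease and phosphatase inhibitors; Western blots probed for phosphorylated IκBα and p65, actin as loading control.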

[18] = system: MDA-MB-231; test: Antitumor activity against human MDA-MB-231 cells xenografted in iv dosed MF1 nude mouse administered for 5 consecutive days followed by 2 drug-free days repeated for 4 weeks relative to control; assay type: functional, organism-based
Outline: (§5)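 MDA-MB-231 cells (5 × 10^6) implanted subcutaneously in flank of female MF1 nude mice (2−3 months, 20−25 g), passaged as ~1 mm3 tumor pieces; at ~0.06 cm3 (three weeks) split into groups of six. Agent in DMSO diluted in saline, tail-vein iv at 250 or 300 μg/kg/day, 5 days on/2 off for four weeks; untreated controls. Tumor volume (L×W×H×π/6) and body weight every 3−4 days.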

[19] = system: CLL; test: Inhibition of NFkappaB-mediated IkappaBalpha phosphorylation in human primary CLL cells at 0.1 nM after 24 hrs by Western blotting analysis; assay type: cell-based; outline: as §4
[20] = system: HeLa; test: Downregulation of EGR in human HeLa cells at 10 nM after 4 hrs relative to control; assay type: functional; outline: as §3
[21] = system: HeLa; test: Downregulation of OCT4 in human HeLa cells at 10 nM after 4 hrs relative to control; assay type: functional; outline: as §3
[22] = system: Mus musculus; test: Toxicity in MF1 nude mouse xenografted with human MDA-MB-231 cells at 250 to 300 ug/kg/day, iv; assay type: organism-based; conditions: in vivo
Outline: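 Female MF1 nude mice (2–3 months old, 20–25 g) carried subcutaneous flank MDA-MB-231 xenografts. At about 0.06 cm3 the mice were split into groups of six: 250 or 300 μg/kg iv by tail vein, or untreated. Compound was dissolved in DMSO and diluted in saline, given daily for 5 days then 2 days off, over 4 weeks. Body weight and signs of toxicity (>20% weight loss) were checked every 3–4 days.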

[23] = system: HeLa; test: Downregulation of NFAT in human HeLa cells at 10 nM after 4 hrs relative to control; assay type: functional; outline: as §3
[24] = system: MDA-MB-231; test: Antitumor activity against human MDA-MB-231 cells xenografted in MF1 nude mouse at 300 ug/kg/day, iv administered for 5 consecutive days followed by 2 drug-free days repeated for 4 weeks measured up to 3 weeks after last dose; assay type: functional, organism-based; outline: as §5
[25] = system: Mus musculus; test: Toxicity in Swiss Webster mouse at 350 ug/kg/day, ip; assay type: organism-based; conditions: in vivo, 0.35 mg/kg

Row | Structure (SMILES) | ΔTm [1] [°C] | IC50 [2] [nM] | IC50 [3] [nM] | Ratio [4] | IC50 [5] [nM] | IC50 [6] [nM] | IC50 [7] [nM] | IC50 [8] [nM] | IC50 [9] [nM] | IC50 [10] [nM] | ΔTm [11] [°C] | also measured
1 | COC(=O)c1nc(NC(=O)c2cc(NC(=O)c3cc(-c4ccc(NC(=O)CCCOc5cc6c(cc5OC)C(=O)N5CCC[C@H]5C=N6)cc4)cn3C)cn2C)cn1C | 5.8 | 65.6 | 0.45 | 1.7 | 0.037 | 0.015 | 0.075 | > 20000 | 0.064 | 0.25 | 3.4 | 
2 | COC(=O)c1cc(NC(=O)c2cc(-c3ccc(NC(=O)CCCOc4cc5c(cc4OC)C(=O)N4CCC[C@H]4C=N5)cc3)cn2C)cn1C | 3.1 | 426 | 0.019 | 1.48 | 2.1 | 2.7 | 1.7 | 0.96 | 4.6 | 0.34 | 2.1 | 
3 | COc1cc2c(cc1OCCCC(=O)O)N=C[C@@H]1CCCN1C2=O | 0.2 | 4660 | 1500 | 0.5 | > 20000 | 1670 | 702 | 3760 | 1090 | 1560 | 0.4 | 
4 | COC(=O)c1cc(-c2ccc(NC(=O)c3nc(NC(=O)CCCOc4cc5c(cc4OC)C(=O)N4CCC[C@H]4C=N5)cn3C)cc2)cn1C | 6.2 | 129 | 0.034 | 1.03 | 0.17 | 0.00018 | 2e-05 | 0.021 | 0.018 |  | 6 | Activity [12]: Active; MTD [13]: 0.4 mg/kg/day; inhibition [14]: 50%; Activity [15]: 30%; inhibition [16]: Active; inhibition [17]: Active; Activity [18]: Dose-dependent effect; inhibition [19]: Active; Activity [20]: 30%; Activity [21]: 30%; Activity [22]: Non-toxic; Activity [23]: 30%; Activity [24]: Active; Activity [25]: Non-toxic
5 | COC(=O)c1cc(-c2ccc(N)cc2)cn1C |  | > 20000 | > 20000 |  | > 20000 | > 20000 | > 20000 | > 20000 | > 20000 | > 20000 |  | 
6 | COC(=O)c1cc(NC(=O)c2cc(NC(=O)c3cc(-c4ccc(NC(=O)CCCOc5cc6c(cc5OC)C(=O)N5CCC[C@H]5C=N6)cc4)cn3C)cn2C)cn1C | 4.3 | 41.3 | 2.3 | 1.34 | 0.96 | 0.59 | 0.31 | 0.24 | 0.86 | 0.31 | 3.2 | 
